Test system: MS2 coat protein
Assay: apparent Kd, MS2 coat protein; higher = weaker binding; RNA-MaP array; FMN 200 µM where present
Method in brief: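 Apparent Kd: the median of filtered binding-curve fits from single clusters. Designs were transcribed on Illumina sequencing-chip clusters by stalled E. coli RNA polymerase and titrated with SNAP-549-labelled MS2 coat protein from 0.7 or 1.5 nM, doubling to 3 µM, in 100 mM Tris-HCl pH 7.5, 80 mM KCl, 4 mM MgCl2, BSA, DTT, yeast tRNA and Tween-20. Each series ran without and then with constant ligand, and green signal was normalised to red-channel RNA signal and control-cluster median Fmax.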

[1] = designed as: ON switch for flavin mononucleotide, no ligand
[2] = ligand present: flavin mononucleotide, designed as: ON switch for flavin mononucleotide
[3] = designed as: OFF switch for flavin mononucleotide, no ligand
[4] = ligand present: flavin mononucleotide, designed as: OFF switch for flavin mononucleotide

Sequence | apparent Kd [1] [nM] | apparent Kd [2] [nM] | apparent Kd [3] [nM] | apparent Kd [4] [nM]
CGUAGGAUCCAGAAGGCAUGAAACAUGAGGAUCACCCAUGUAAAAGACAUGAGGAUAUGGAUCCUACGAAAAGUGCGAAAGCAC | 3.69 | 3.4 | – | –
CGUAGGAUGCAGAAGGCAUGAACAUGAGGAUCACCCAUGUCAAAAUACAUGAGGAUAUGCAUCCUACGAAAAGUGCGAAAGCAC | 4.62 | 4.3 | – | –
CGUAUAUGGGAGAAGGCAUGUCCCAAAGGGCCAUGAGGAUAUCCUAAGUGUACGCUUUGCGACAUGAGGAUCACCCAUGUAGCA | 7.07 | 5.75 | – | –
CGUAUCGUAAGAGGAUAUAUGAGUCCUACAUGAGGAUCACCCAUGUAGGUGAUCUAACGAGAUUAGUAGAAGGCUUACGAUACG | 14.3 | 7.96 | – | –
CGUCAGUGAGGAUAUGGUGUCGUUUACAUGAGGAUCACCCAUGUUUCAUGGGACUAGAGACUAGAAGGUACUGACG | – | – | 97.4 | 266
CGUCAUUACUCAGGAUAUGCACCAUACUUGAGGGCAGAAGGGAGUACAUGAGGAUCACCCAUGUACUAUGGGCGCCUAAGAGGU | – | – | 8.26 | 45.1
CGUCCACAUGAGGAUCACCCAUGUGAGGAUAUCGAUGUCCCAGGGCGGGUGCGGGACUCGAGAAGGCGCUAGGU | – | – | 23.3 | 29
CGUCCGUGGGUAGUGAUCGUACAUGAGGAUCACCCAUGUGGGAAGGAUAUGCAUGCACGUGGACAGCAGAAGGUCCCACAACAA | – | – | 154 | 86
CGUCCUUAGUGAGGAUAUCAGAAAAUACGGAAAUGAGAAGGCACAUGAGGAUCACCCAUGUAAAUAACGGCCGGCCUUGGCAGC | – | – | 6.26 | 13.4
CGUCGAAAGGCGGGUCCAUCACCACAUGAGGAUCACCCAUGUAAGGAUAUCGGACUCAGAAAGAGCGAGAAGGUACAUAGUUAA | – | – | 6.01 | 6.53
CGUCGAUACCAGAAGGACAUGAGGAUCACCCAUGUAGGAUAUGGGUGACCGGGAUGGCAGACAUGGUGCCCGGGCACAUGCGAC | 70 | 9.82 | – | –
CGUCGCUGUCGAGAGGAUAUGCGGUGAUGGACAUGAGGAUCACCCAUGUUAGCGAUAGUAUCACGGUAGAAGGCUCUUACGACUG | 32.9 | 25.3 | – | –
CGUCGGUGGCAGAAGGGACAGAGAUCCUCGCUGCCGGAUCGUCUUGCACAUGAGGAUCACCCAUGUCAGGAUAUGCCCAAGCGG | – | – | 5.35 | 5.15
CGUGACUCAGGAUAUCUAUAGUAUCACAUGAGGAUCACCCAUGUCCAGCGAAAGCUGGAGGGAGAAGGGAGUCACG | – | – | 266 | 53.9
CGUGCACAUGUAGGAUAUGGUUAUCUAUGUCUAGUUACUAGACAUAGAUAACCAGAAGGACAUGAGGAUCACCCAUGUAGCACG | – | – | 346 | 275
CGUGCGUAUGUGAGGAUAUGCUGGUCCUUGGCUCGGCAGAAGGCACAUGAGGAUCACCCAUGUGGUGUCGUACU | – | – | 69 | 179
CGUUCAGAGAACGAUACGAAUGGACAUGAGGAUCACCCAUGUAGAAGGACAACGGAAUAAACGUUGUAGGAUAUACAUUUAGUG | – | – | 53.7 | 134
CGUUCAGCGAACGAUACGAAUGGACAUGAGGAUCACCCAUGUAGAAGGACAGGAGAAUAACGACUGUAGGAUAUACAUUUAGUG | – | – | 41.1 | 84.8
CGUUGAUGAUUUCUUCACAUGAGGAUCACCCAUGUCGCUCGACAGGAUAUAUUUGAGUUGUUUAAGUAGAAGGGUCGCAGAUGC | 112 | 183 | – | –
CUAAUGUGAGGAUAUGGUGUUGAUCGCAGGAAGGAGAUUCUCCAGAAGGCACAUGAGGAUCACCCAUGUAGUGA | – | – | 103 | 51.1
CUACCUUAUGAGAAGGCGAUCAUGAAACAUGAUCGAGGAUAUCAUGUAAACAUGAGGAUCACCCAUGUAUGGGUAUUAUGGUAA | 106 | 24.4 | – | –
CUACGGGACGGAGAUCGUGGUGAAGUAGAAGGGUGAGAUGACAUGAGGAUCACCCAUGUAGUAGCGCAGGAUAUACGGCACCGG | 388 | 103 | – | –
CUACUGUGAGGAUAUGGUGAGUAGUGCCUGAGCGCUGCUCACCAGAAGGCACAUGAGGAUCACCCAUGUAUGAC | – | – | 53.9 | 220
CUAGACUGAUCAGGAUAUCAUCGCGUGGUGUAUCCCUGUGAUUACAUGAGGAUCACCCAUGUGCAUGAGAAGGGAUUACUAUGU | – | – | 54.7 | 30
CUAGCUAUCGGAGGAUAUCCUCAGCGGAAACGCACAUGAGGAUCACCCAUGUAAAUAAAUAAUUUGGAGAAGGCCGAUAGCUAG | 294 | 19.2 | – | –
CUAGUAUAUCAGGAUAUGAUUUUAUAUAUUGGAUCAGAAGGGAUAACAUGAGGAUCACCCAUGUUGUGGAGUGA | – | – | 110 | 360
CUAUAUAAUACCUCAUGUACAUGAGGAUCACCCAUGUUAACUUAGGAUAUAUUUAUAUUAAUAGAGUAGAAGGAAGUACUAUUU | – | – | 22.1 | 17.4
CUAUGAACGAUAGGAUAUACUGAGGUUGAGUGGGUAGAAGGAUCGAUAGUGGAGAAGACAUGAGGAUCACCCAUGUUAUGGAUU | 552 | 170 | – | –
